# Out of some 2,500 compounds screened, about 460 (18%) were called active. These entries were drawn from the full list. Values without a mark were called inactive.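 The calls were made as follows: active = mean activation above a cutoff of low control average plus 3 SD from the earlier screen (cut at about 12% in these data); inactive = the rest.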
# Test: compound fluorescence interference without thin filaments, confirmation, artefact control for cardiac RTF calcium sensitizer project, biochemical (AID 504382)
# Conditions: IANBD fluorescence interference counterscreen, buffer, EC20 Ca2+; at 7.2 µM; stronger effect = higher value; scaled: EC20 calcium 0, EC100 calcium 100
# How it was run: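 Medium: MOPS buffer, 190 mM, with KCl, MgCl2, EGTA, NTA, DTT, pH 7.20; Dosing: one dose of 7.2 µM, 0.7% DMSO; Probe or stimulus: calcium at EC20 level, 0.472 mM final; Incubation: 15 min, 25 °C; Evaluation: compound fluorescence interference relative to control well signal range; Signal: fluorescence, 480/540 nm.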
row,Structure (SMILES),fluorescence artifact activation
1,O=C(Oc1cc2oc(=O)c3c(c2cc1Cl)CCCC3)c1cccs1,0.11%
2,CC1(C)CC(=O)C(C=Nc2cc(C(=O)c3ccccc3)ccc2N)=C(O)C1,6.24%
3,CC(C)(C)c1cc[n+](-c2[nH]c(=O)sc2/C=N/NC([S-])=Nc2ccccc2)cc1,1.92%
4,C[C@H](O)C(=O)C1=Nc2c(nc(N)[nH]c2=O)NC1,0.04%
5,COc1ccc2nc(C)c3cc(C)oc3c2c1,8.29%
6,C(=N\c1nc2ccccc2n1CCN1CCOCC1)/c1cccs1,-0.03%
7,CCC(=O)Nc1ccc2oc(-c3cccnc3)nc2c1,77.1% (active)
8,O=C(Nc1ccccc1)OC1CCC2CC1CCC2OC(=O)Nc1ccccc1 (centres undefined),-0.01%
9,COc1ccc(N=Nc2nc3cc(Br)c(Br)cc3n2C)c(OC)c1,765% (active)
10,C/C(=N\Nc1ccc([N+](=O)[O-])cc1[N+](=O)[O-])c1cccnc1,0.07%
11,NS(=O)(=O)c1ccc(NCc2c(F)cccc2Cl)cc1,24.7% (active)
12,CCOC(=O)N1CCC(NC(=O)c2cccs2)CC1,-0.01%
13,Cc1ccc[n+](-c2nc([O-])sc2C=O)c1,9.59%
14,CCN1/C(=C/C=C/c2oc3ccc(-c4ccccc4)cc3[n+]2CC)Oc2ccc(-c3ccccc3)cc21,-0.02%
15,CN(C)c1ccc(/C=C2\NC(=S)N(Cc3ccccc3)C2=O)cc1,91.1% (active)
16,O=S(=O)(c1ccc(F)cc1)N1CN(Cc2ccco2)c2nc3ccccc3nc21,8.07%
17,C/C(Cn1cnc([N+](=O)[O-])n1)=N\NC(=O)c1cccc(F)c1,0.05%
18,O=C(NCCN1CCOCC1)c1ccc(CS(=O)(=O)c2c(Cl)cccc2Cl)o1,-0.03%
19,CC(=O)c1cc2c(cc1N/C(=N/S(=O)(=O)c1ccc(Br)cc1)c1ccccc1)OCO2,0.13%
20,O=C(NCCc1ccccc1)C1CCN(c2ncccn2)CC1,0.16%

row,Structure (SMILES),fluorescence artifact activation
1,CC(=O)n1c(C=Nc2ccc(Cl)cc2)c(O)c2ccccc21,0.42%
2,O=C(NC(=S)Nc1ccc2oc(=O)ccc2c1)c1ccco1,33.8% (active)
3,COc1cc(/C=N\NC(=O)CC(=O)NCCc2ccccc2)ccc1O,0.17%
4,CCOc1ccccc1C=NNC(=O)CCCCC(=O)NN=Cc1ccccc1OCC,0.77%
5,O=C(N1CCOCC1)N1CCN(c2ccc(F)cc2)CC1,0.02%
6,CC(C)NC(=S)N/N=C/c1sc(N2CCCCC2)nc1-c1cccs1,0.18%
7,CCOC(=O)c1cc2c(s1)-c1ccccc1CC2,0.55%
8,CC(=O)NN1C(=O)/C(=C\c2ccc(O)cc2)SC1=S,0.69%
9,O=C(O)CCNc1cc(N2CCN(C(=O)c3ccco3)CC2)c2noc3c2c1C(=O)c1ccccc1-3,-0.01%
10,COc1cccc2c1C(=O)c1c(O)c3c(c(O)c1C2=O)CC(O)(C(C)=NNC(=O)c1ccc(Cl)c(Cl)c1)CC3OC1CC(N)C(O)C(C)O1 (centres undefined),0.12%
11,CCCN1C(=O)/C(=C/c2ccc(N3CCOCC3)cc2)NC1=S,131% (active)
12,COc1ccc(NC(=O)C2CC2)cc1OC1CCCC1,0.04%
13,Cc1ccccc1N=Cc1cc2c(cc1O)OC(N)=C(C#N)C2c1ccccc1 (centres undefined),0.04%
14,O=C(Nc1ccc(N2CCN(C(=O)c3ccco3)CC2)cc1)c1ccc(F)cc1,0.11%
15,CCCCCn1nc(-c2ccccc2)c2nc3ccccc3nc21,20.1% (active)
16,COc1ccc(O)c(/C=N/c2nc3ccccc3n2C)c1,0.05%
17,O=C(NCC1CC1)c1cccc2c1C(=O)c1ccc(N3CCCC3)cc1S2(=O)=O,69.4% (active)
18,CCc1ccc[n+](-c2[nH]c(=O)sc2/C=N/NC([S-])=Nc2ccccc2)c1,19.1% (active)
19,CSCC(O)Cn1ncc2ccccc2c1=O (centres undefined),-0.02%
20,O=C(NCc1ccc(F)cc1)c1cccc2c1C(=O)c1ccc(N3CCC(Cc4ccccc4)CC3)cc1S2(=O)=O,0.01%

row,Structure (SMILES),fluorescence artifact activation
1,CCC1(O)C(=O)OCc2c1cc1n(c2=O)Cc2cc3cc(O)ccc3nc2-1 (centres undefined),0.27%
2,N#C/C(=C/c1ccc(N2CCCCC2)o1)C(=O)NCCc1c[nH]c2ccccc12,12.8% (active)
3,COC(=O)c1ccc(NC(=O)c2cccc(OC)c2)cc1,0.1%
4,CCC(c1nnnn1C1CCCCC1)N1CCN(C(=O)c2ccco2)CC1 (centres undefined),6.69%
5,Cc1ccc(/C=C2\Oc3c(ccc(O)c3CN3CCN(CCO)CC3)C2=O)cc1,4.11%
6,O=C(Nc1ccccc1)c1ccc(NCCc2ccccc2)c([N+](=O)[O-])c1,0.33%
7,CCc1ccc2c(c1)C(NC(C)=O)C(=O)N2CC (centres undefined),-0.03%
8,COc1ccc(C(=O)/C=C/c2cn(CC(O)CN3CCOCC3)c3ccccc23)cc1 (centres undefined),6.56%
9,COc1ccc2c(n1)Sc1nc3ccccc3nc1N2,0.01%
10,CC(Oc1ccc(S(=O)(=O)N2CCCC2)cc1[N+](=O)[O-])C(=O)N(C)c1ccccc1 (centres undefined),0.2%
11,O=C1NC(c2ccccc2)=C(c2nc3ccccc3s2)C(c2ccc(O)cc2)N1 (centres undefined),-0.03%
12,CCCCN1C(=O)/C(=C/C=C2\SCCN2C)SC1=S,0%
13,N#C/C(=C(/O)COC(=O)c1ccccc1O)c1nc2ccccc2s1,0.47%
14,Cc1ccc(C(=O)N(C)CC(=O)Nc2cccc(F)c2)cc1S(=O)(=O)N1CCCCC1,0.72%
15,CC(=O)N(c1ccccc1)C1SC(=O)N(c2ccccc2)C1=O (centres undefined),0.05%
16,C=CCN(C(=O)CNS(=O)(=O)c1ccccc1)C(C(=O)NCCOC)c1ccncc1 (centres undefined),0.23%
17,COc1ccccc1N1C(=O)C2C(C(=O)c3ccccc3)=NN(c3ccccc3)C2C1=O (centres undefined),1.87%
18,N#C/C(=C\c1ccccn1)c1nc2ccccc2s1,0.06%
19,CCOc1ccc(N=C2NC(=O)S/C2=C\c2ccc(N(C)C)cc2)cc1,1920% (active)

# Source: PubChem BioAssay AID504382 (The Scripps Research Institute Molecular Screening Center, 2011)
